The test system of data set [1] is Rattus norvegicus. The data set is described as follows: Neuroleptic activity in Sprague-Dawley rat assessed as inhibition of d-amphetamine sulfate-induced stereotyped behavior at 20 mg/kg, ip measured every 15 mins for 4 hrs. The data set is classed as functional, organism-based. More on the design: dose 20 mg/kg. In outline:
(§1)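 Male rats (160-180 g), groups of four or more, given d-amphetamine 10 mg/kg ip, then graded ip doses of compound or vehicle 15 min later (highest 20 mg/kg). Behavior scored every 15 min over 4 h: 0 normal, 1 excited, 2 stereotyped. MED is the lowest dose antagonizing all amphetamine effects for the whole period.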

Data set [2] in a line: Dissociation constant, pKa of the compound. The class given is physicochemical.
Data set [3] has as its system Rattus norvegicus. The data set is described as follows: Induction of catalepsy in Sprague-Dawley rat at 5 mg/kg, ip measured after 1 to 24 hrs relative to control. Conditions: in vivo. The class given is organism-based. More on the design: dose 5 mg/kg, route intraperitoneal. In outline: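 Male rats (160-180 g), groups of six, given 5 mg/kg ip. Catalepsy scored at 1, 2, 4, 6 and 24 h using stages III and IV of Wirth et al. The highest mean cataleptic score is expressed as percent of the maximum attainable score.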

Data set [4] concerns Rattus norvegicus. The data set is described as follows: Neuroleptic activity in ip dosed Sprague-Dawley rat assessed as failure in active avoidance response measured within 30 mins. The data set is classed as functional. Conditions: 0.5 h. In outline:
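Male rats (250-400 g) trained in a three-chamber discrimination box to move to a lighted exit within 10 s or receive shock. Before dosing, a two-trial control session in groups of six or more. Graded ip doses, then ten trials 30 min later. Mean failures to leave before shock are taken as percent of trials. ED50 gives 50% failure, by Litchfield-Wilcoxon.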

In data set [5] the test system is Rattus norvegicus. The data set is described as follows: Neuroleptic activity in ip dosed Sprague-Dawley rat assessed as protection against epinephrin bitartrate-induced mortality measured over 24 hrs. The class given is functional. The procedure, abridged:
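Groups of six or more male Sprague–Dawley rats (220–250 g) received graded ip doses. Epinephrine bitartrate, 0.25 mg/kg iv, lethal to untreated rats, was injected 1 h later. Deaths were counted over 24 h. Protective ED50 (mg/kg, ip) is the dose that saved 50% of rats, calculated by Litchfield–Wilcoxon.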

In data set [6] the test system is Rattus norvegicus. The data set is described as follows: Neuroleptic activity in ip dosed Sprague-Dawley rat assessed as inhibition of d-amphetamine sulfate-induced stereotyped behavior measured every 15 mins for 4 hrs. The data set is classed as functional. As to conditions: read-out: MED. In outline: as §1
Data set [7] is filed under the species Mus musculus. The data set is described as follows: Induction of taming effect in Swiss albino mouse assessed as reduction of isolation-induced fighting behavior measured after 0.5 to 3 hrs. The class given is functional. The procedure, abridged: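 Male albino mice (14-16 g) isolated 4-5 weeks, then paired in one cage for 5 min. A morning control session confirmed maximal fighting in both members of each pair. Compounds given ip, with retesting at 30 min and 3 h. All-or-none read-out: effective if no fighting occurred in the 5-min observation. ED50 (mg/kg, ip) is the dose abolishing fighting in 50% of pairs, by Litchfield-Wilcoxon.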

SMILES strings stand for the structures. Calls of active or inactive are those of the source. No cut-off for these calls is given here.

In the case of `CC(C)(C)C1(O)CCN2C[C@H]3Cc4ccccc4Cc4cccc(c43)C2C1` (stereo not given in full), in data set [1], the inhibition result is “inactive”.

Take `CC(C)(C)C1(O)CCN2C[C@H]3CCc4ccccc4-c4cccc(c43)[C@H]2C1` (relative stereo): in data set [1], the inhibition result is “inactive”.

In the case of `CC(C)(C)C1(O)CCN2C[C@H]3CCc4ccccc4-c4cccc(c43)[C@@H]2C1` (relative stereo), the inhibition result in data set [1] is “inactive”.

One may read the pKa as the negative logarithm of the acid dissociation constant. Read a high pKa as a weaker acid or stronger base. In general, ED50 refers to the dose that gives a 50% effect, or the effect in half of the subjects. As to `CC(C)(C)[C@@]1(O)CCN2C[C@@H]3c4ccccc4CCc4cccc(c43)[C@H]2C1`, the pKa in data set [2] was determined as 5.9. In data set [3], the “%max” value was found to be 60%. In addition, the ED50 was 0.64 mg/kg in data set [4], 15 mg/kg in data set [5] and 1.9 mg/kg in data set [7]. Besides, the minimal effective dose in data set [6] amounted to 0.62 mg/kg.

With `CC(C)(C)C1(O)CCN2C[C@H]3Cc4ccccc4Cc4cccc(c43)[C@@H]2C1` (relative stereo), the “%max” value in data set [3] is 45%. For the same molecule, the ED50 turned out to be 1 mg/kg in data set [4], 10 mg/kg in data set [5] and 2 mg/kg in data set [7]. Also, the minimal effective dose in data set [6] is 0.62 mg/kg.

As for `CC(C)(C)C1(O)CCN2C[C@H]3Cc4ccccc4Cc4cccc(c43)[C@H]2C1` (relative stereo), the inhibition entry in data set [1] was “inactive”.

The record behind these values is ChEMBL document CHEMBL3227935, “Mapping the dopamine receptor. 2. Features derived from modifications in the rings A/B region of the neuroleptic butaclamol” (J Med Chem, 1979).
